Assay [1] concerns Mycobacterium tuberculosis variant bovis BCG. Put plainly: Antimycobacterial activity against Mycobacterium bovis BCG ATCC 35734 at 100 ug/ml after 8 days by microplate Alamar blue assay. In kind it is functional, organism-based. Put shortly: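 MABA in 7H12 (M. abscessus, M. bovis BCG) or 7H9 (others). Pre-dye incubation: M. abscessus 37 °C 3 days; BCG 37 °C 7 days; M. chelonae 30 °C 3 days; M. marinum 30 °C 5 days; M. avium and M. kansasii 37 °C 6 days. Then 20% Tween80 plus Alamar blue added: 4 h (abscessus), 6 days (chelonae), 1 day (others). Tested at 100 μg/mL.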
A general note: Alamar Blue is a resazurin reagent that responds to reducing activity.

Assay [2] deals with Mycobacterium tuberculosis. Put plainly: Antimycobacterial activity against rifampin-resistant Mycobacterium tuberculosis ATCC 35838. Format: functional. Put shortly:
(§1)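 Strain (H37Rv or ATCC single-drug-resistant isolates) grown to late log phase in 7H9 with 0.2% glycerol, 0.05% Tween80, 10% OADC. Cells washed into PBS, passed through 8 μm filter, frozen; CFU titred on 7H11 agar. MABA MIC is the lowest concentration giving ≥90% growth inhibition versus untreated controls.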

Assay [3] has as its system Mycobacterium tuberculosis. Briefly: Antimycobacterial activity against cycloserine-resistant Mycobacterium tuberculosis ATCC 35826. In kind it is functional. Put shortly:
as §1

In assay [4] the test system is Mycobacterium tuberculosis. Put plainly: Antimycobacterial activity against streptomycin-resistant Mycobacterium tuberculosis ATCC 35820. Format: functional. Put shortly: as §1
Assay [5] concerns Mycobacterium tuberculosis. Put plainly: Antimycobacterial activity against kanamycin-resistant Mycobacterium tuberculosis ATCC 35827. Format: functional. Put shortly:
as §1

For assay [6], the system named is Mycobacterium tuberculosis. Briefly: Antimycobacterial activity against isoniazid-resistant Mycobacterium tuberculosis ATCC 35822. Format: functional. Put shortly:
as §1

Molecules are shown by their SMILES. ≈ marks a conversion by molar mass, not a printed value. Calls of active or inactive are those of the source. The calls are words filed in the database; no cut-off is given here.

The text below walks through data of ChEMBL document CHEMBL2429835.

Consider `O=c1cc(-c2ccccc2)c2cc(Cl)ccc2o1`, for which the result in assay [1] was inactive.
Broadly, the MIC90 is the lowest concentration that inhibits either 90% of growth or 90% of the strains tested, depending on the study. Low values mean greater potency, high ones weaker potency. `N[C@@H]1CONC1=O` [CYCLOSERINE]: the MIC90 was 4.8 µg/mL (≈ 47 µM) in assay [2]; above 10.2 µg/mL in assay [3]; 4.9 µg/mL (≈ 48 µM) in assay [4]; 4.9 µg/mL (≈ 48 µM) in assay [5]; 5 µg/mL (≈ 49 µM) in assay [6].
Turning to `O=c1cc(-c2ccccc2)c2ccc(Cl)cc2o1`, the outcome in assay [1] was inactive. Besides, the MIC90 in assay [2] stood at 45.4 µg/mL (≈ 177 µM); in assay [3], 47.3 µg/mL (≈ 184 µM); in assay [4], 46.9 µg/mL (≈ 183 µM); in assay [5], 47.4 µg/mL (≈ 185 µM); in assay [6] it was 76.5 µg/mL (≈ 298 µM).
On to `NNC(=O)c1ccncc1` [ISONIAZID], for which the MIC90 is 0.03 µg/mL (≈ 0.219 µM) in assay [2]; 0.04 µg/mL (≈ 0.292 µM) in assay [3]; 0.03 µg/mL (≈ 0.219 µM) in assay [4]; 0.07 µg/mL (≈ 0.51 µM) in assay [5]; above 2.19 µg/mL in assay [6].
`CCOC(=O)c1c(-c2ccccc2)c2cc(Cl)ccc2oc1=O`: in assay [1], the result was inactive. The MIC90 in assay [2] was 46.6 µg/mL (≈ 142 µM); in assay [3], above 100 µg/mL; in assay [4] it was 49.5 µg/mL (≈ 151 µM); in assay [5], above 100 µg/mL; in assay [6], 44.7 µg/mL (≈ 136 µM).
Take `NC[C@H]1O[C@H](O[C@H]2[C@H](O)[C@@H](O[C@H]3O[C@H](CO)[C@@H](O)[C@H](N)[C@H]3O)[C@H](N)C[C@@H]2N)[C@H](O)[C@@H](O)[C@@H]1O` [KANAMYCIN]: the MIC90 in assay [2] was 0.73 µg/mL (≈ 1.51 µM); in assay [3], 1.12 µg/mL (≈ 2.31 µM); in assay [4] it was 0.76 µg/mL (≈ 1.57 µM); in assay [5] it was above 25 µg/mL; in assay [6], 0.72 µg/mL (≈ 1.49 µM).
The corresponding values for `CN[C@@H]1[C@H](O[C@H]2[C@H](O[C@H]3[C@H](O)[C@@H](O)[C@H](N=C(N)N)[C@@H](O)[C@@H]3N=C(N)N)O[C@@H](C)[C@]2(O)C=O)O[C@@H](CO)[C@H](O)[C@H]1O` [STREPTOMYCIN] are 0.47 µg/mL (≈ 0.808 µM), 0.53 µg/mL (≈ 0.911 µM), above 9.31 µg/mL, 1.48 µg/mL (≈ 2.54 µM) and 0.56 µg/mL (≈ 0.963 µM).
For `CCOC(=O)c1c(-c2ccccc2)c2ccc(Cl)cc2oc1=O`, the outcome in assay [1] was inactive. Also, the MIC90 in assay [2] worked out at 44.7 µg/mL (≈ 136 µM); in assay [3], 47.3 µg/mL (≈ 144 µM); in assay [4], 46.9 µg/mL (≈ 143 µM); in assay [5] it was 43.9 µg/mL (≈ 134 µM); in assay [6], 31.7 µg/mL (≈ 96.4 µM).
For `O=[N+]([O-])c1cn2c(n1)OC[C@@H](OCc1ccc(OC(F)(F)F)cc1)C2` [PRETOMANID], the MIC90 in assay [2] is 0.07 µg/mL (≈ 0.195 µM); in assay [3], 0.18 µg/mL (≈ 0.501 µM); in assay [4], 0.17 µg/mL (≈ 0.473 µM); in assay [5] it was 0.34 µg/mL (≈ 0.946 µM); in assay [6], 0.05 µg/mL (≈ 0.139 µM).
Take `CO[C@H]1/C=C/O[C@@]2(C)Oc3c(C)c(O)c4c(O)c(c(/C=N/N5CCN(C)CC5)c(O)c4c3C2=O)NC(=O)/C(C)=C\C=C\[C@H](C)[C@H](O)[C@@H](C)[C@@H](O)[C@@H](C)[C@H](OC(C)=O)[C@@H]1C` [RIFAMPIN]: the MIC90 in assay [2] was above 3.29 µg/mL; in assay [3], 0.02 µg/mL (≈ 0.0243 µM); in assay [4] it was 0.09 µg/mL (≈ 0.109 µM); in assay [5] it was 0.02 µg/mL (≈ 0.0243 µM); in assay [6], 0.04 µg/mL (≈ 0.0486 µM).
